This is an account of results in the RNAGym collection of RNA variant scans (doi:10.1126/science.aae0568).

B1: tRNA (parent)
chain: GUUCCGUUGGCGUAAUGGUAACGCGUCUCCCUCCUAAGGAGAAGACUGCGGGUUCGAGUCCCGUACGGAACG

Variants at the floor of the assay were thinned out.

The variants in this data set derive from B1. Briefly: yeast fitness relative to wild type (ratio to wild type); higher = fitter; tRNA-Arg(CCU), competitive growth, 37 C, YPD. The method, boiled down:
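Variants of the tRNA-Arg(CCU) gene were chemically synthesised with a 3% per-site mutation rate across 69 sites and placed at the native genomic locus in Saccharomyces cerevisiae. Six parallel replicates of the pooled strains were competed in YPD at 37°C for 24 hours, and gene amplicons from the start and end populations were read by 100-nucleotide paired-end sequencing. Darwinian fitness relative to wild type was derived from changes in genotype frequencies. Genotypes required ≥ 100 starting reads, and estimates < 0.5 were set to 0.5.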
Take GUUCUGUUGGUGUAAUGGUAACGAGUCUCCCUCCUAAGGAGAAGACUGCGGGUUAGAGUCCCGUGCGGAACG [C5U C11U C24A C55A A65G]: the yeast fitness is at most 0.5.
For GUUCUGUUGGCGUAAUGGUAACGUGUCUCCCUCCUAAGGAGAAGACUGCGGGUUCGAGUCCCGUACGGCACG [C5U C24U A69C], the yeast fitness came to 0.777.
Take GUUCUGUUGGCGUAAUGGUAACGAGUCUCCCUCCUAAGGAGAAGACUGCGGGUUCGAGUCCCGUACGGAACG [C5U C24A]: the yeast fitness stood at 0.597.
The value for GUUCUGUUGGCGUAAUGGUAACGUGUCUCCCUCCUAAGGAGAAGACUGCGGGUUUGAGUCCCGUACGGAACG [C5U C24U C55U] was 0.711.
Regarding GUUCUGUUGGCGUAAUGGUAAGGCGUCUCCCUCCUAAGGAGAAGACUGCGGGUUCGAGUCCCGUACGGCACG [C5U C22G A69C], the yeast fitness is 0.691.
The same measure for GUUCUGUUGGUGUAAUGGUAACGCGUCUACCUCCUAAGGCGAAGCCUGCGGGUUCGAGUCGCGUACGGAACG [C5U C11U C29A A40C A45C C61G]: 0.612.
On to GUUCUGUUGGCGUAAUGGUAACGUGUCUCCCUCCUGAGGAGAAGAACGCGGGUUAGAGUCCCGUACGGAACG [C5U C24U A36G C46A U47C C55A], for which the yeast fitness was at most 0.5.
The same measure for GUUCUGUUGGCGUAAUGGUAAUGCGUCUCCCUCCUAAGGAGAAGACUCCGGGUUCGAGUCCCGUAUGGAACG [C5U C22U G48C C66U]: at most 0.5; for GUUCUGUUGGCGUAAUGGUAAUGCGUCUCCCUCCUACGGAGAAGACUUCGGGUUAGAGUCCCGUACGGAACG [C5U C22U A37C G48U C55A]: at most 0.5; for GUUCUGUUGGCGUAAUGGUAACGUGUCUCCCUCCUGAGGAGAAGAAUGCGGGUUCGAGUCCCGUACGGAACG [C5U C24U A36G C46A]: 0.92.
For the variant GUUCUGUUGGUGUAAUGGUAACGCGUCUCCCGACUAAGGAGAAGACAGCGGGUUCGAGUCCUGUAGGGAACG [C5U C11U U32G C33A U47A C62U C66G], the yeast fitness is at most 0.5.
For GUUCUGUUGGUGUAAUGGUAACGCGUCUCCCUCCUAAGGAGAAGACUGCGGGUUCGAGUUCCGUACGGUACG [C5U C11U C60U A69U], the yeast fitness turned out to be 0.538.
For the variant GUUCUGUUGGCGUAAUGGUAACGCGUGUCCCUCCUAAGGAGAAGACUGCGGGUUCGAGUACCGUACGGAACG [C5U C27G C60A], the yeast fitness was at most 0.5.
The value for GUUCUGUUGGCGUAAUGGUAAUGCGUCUCGCUCCUAAGGAGAAGACUGCGGGUUCGUGUCCCGUAUGGAUCG [C5U C22U C30G A57U C66U A70U] was at most 0.5; that for GUUCUGUUGGUGUAAUGGUAACGCGUCUCCCUCCUAAGGAGAAGACUGCGGGUUCGUGUCCCGUACGGAACG [C5U C11U A57U] was 0.544; that for GUUCUGUUGGCGUAAUGGUAAGGCGUGUGCCUCCUAAGGAGAAGACUGUGGGUUCGAGUCCCGUACGGAACG [C5U C22G C27G C29G C49U] was at most 0.5.
As to GUUCUGUUGGCGUAAUGGUAACGAGUCUCCCUCCUAAGGAGAAGACUGCGGGUUAGAGUCCCGUGCGGAACG [C5U C24A C55A A65G], the yeast fitness is at most 0.5.
The same measure for GUUCUGUUGGCGUAAUGGUAAGGCGUCUCCCUCCUAAGGGGAAGACUGCGGGUUCGAGUCCCGUACGGAACG [C5U C22G A40G]: 0.741.
The same measure for GUUCUGUUGGUGUAAUGGUAACGCGUCUCCCUCCUUAGGAGAAGACUGGGGGUUCGAGUCCCGUACGGAACG [C5U C11U A36U C49G]: at most 0.5.
The same measure for GUUCUGUUGGCGUAAUGGUAAUGCGUUUCCCUCCUAAGGAGGAGACUGCGGGUUAGAGUACCGUACGGAACG [C5U C22U C27U A42G C55A C60A]: at most 0.5; for GUUCUGUUGGCGUAAUGGUAAUGCGUCUCCCUCCAAUGGAGAAGACUGCGGGUUCGAGUCCCGUACAGAACG [C5U C22U U35A A37U G67A]: at most 0.5; for GUUCUGUUGGCGUAAUGGUAAGGCGUCUACCUCCUAAGGAGAAGACUGCGGGUUCGAGUCACGUACGGAACG [C5U C22G C29A C61A]: at most 0.5.
GUUCUGUUGGCGUAAUGGUAACGGGUCUCCCUCCUAAGGAGAAGACUGCGGGAUCGAGUCCCAUACGGAACG [C5U C24G U53A G63A]: the yeast fitness was at most 0.5.
The value for GUUCUGUUGGCGUAAUGGUAACGUGUCUCCCUCCUAAGGCGAAGUCUGCGGGUUCGAGUCCCGUACGGAACG [C5U C24U A40C A45U] was at most 0.5.
The value for GUUCUGUUGGCGUAAUGGUAAGGGGUCUCCUUCCUAAGGAGAAGACUGCGGGUUCGAGUCCCGUACGGACCG [C5U C22G C24G C31U A70C] was at most 0.5; that for GUUCUGUUGGCGUAAUGGUAACGCGUGUCCCUCCUAAAGAGAAGACUGCGGGUUCGAGUCCCGUACGGAACG [C5U C27G G38A] was 0.515.
The same measure for GUUCUGUUGGCGUAAUGGUAAGGCGGCUCCCUCCUAAGGAGCAGACUGCGGGUUCGAGUCCCGUACGGAACG [C5U C22G U26G A42C]: at most 0.5.
Regarding GUUCUGUUGGCGUAAUGGUAAUGCGUCUCCCUCCUAAGGACAAGACUGGGGGUUCGAGGCCCAUAUGGAACG [C5U C22U G41C C49G U59G G63A C66U], the yeast fitness was at most 0.5.
The same measure for GUUCUGUUGGCGUAAUGGUAACGCGUGUCCCUCCUAAGGAGAAGACUGCGGGUUCGAGUCCCGUACGCAACG [C5U C27G G68C]: 0.577; for GUUCUGUUGGUGUAAUGGUAACGCGUCUCCCUCCUAAGGAGAAGACUGCGGGUUCGAGUCCCGUACCGAACG [C5U C11U G67C]: 0.659.
For GUUCUGUUGGCGUAAUGGUAACGAGUCUCCCUCCUAAGGAGAAGACUGCGGGUUCGAGUCCCGUACCGAACG [C5U C24A G67C], the yeast fitness was 0.547.
The value for GUUCUGUUGGUGUAAUGGUAACGCGUCGCCCUCCUAAGGCGAAGACUGCGGGUUCGAGUCCCGUACGGAACG [C5U C11U U28G A40C] was 1.13; that for GUUCUGUUGGCGUAAUGGUAAGGAGUCUCCCUCCUAAGGAGAAGACUGCGGGUUCGAGUCCCGUACGGAACG [C5U C22G C24A] was at most 0.5; that for GUUCUGUUGGCGUAAUGGUAAGGCGUUUCCCUCCUAAGGAGAAGACUGCGGGUUCGAGUCCCGUACGGAACG [C5U C22G C27U] was 0.612.
The value for GUUCUGUUGGUGUAAUGGUAACGCGUCUCCCUCCUAAGGAGAAGACUGCGGGUUCGAGUCCCGUACGGAACG [C5U C11U] was 0.889; that for GUUCUGUUGGCGUAAUGGUAACGCGUAUCCCUCCUAAGGAGUAGACUGCGGGUUCGAGUCCCGUACGGAACG [C5U C27A A42U] was 0.642.
The same measure for GUUCUGUUGGUGUAAUGGUAACGCGUCUUGCUCCUAAGGAGAAGACUGCGGGUUCGAGUCCCGUACGGACCG [C5U C11U C29U C30G A70C]: at most 0.5; for GUUCUGUUGGCGUAAUGGUAAUGCGUCUCCUUCCUAAGGAGAAGACUGAGGGUUCGAGCCCCGUACGGUACG [C5U C22U C31U C49A U59C A69U]: at most 0.5.
